Test results taken from ChEMBL document CHEMBL4270554, “Discovery of the cancer cell selective dual acting anti-cancer agent (Z)-2-(1H-indol-3-yl)-3-(isoquinolin-5-yl)acrylonitrile (A131)” (Eur J Med Chem, 2018).
The source made the active and inactive calls. The rule behind the calls is not given here.

Tests used:
[1] = system: HeLa; assay: Induction of mitotic arrest in human HeLa cells assessed as formation of misaligned chromosomes at 2.5 uM after 6 hrs by DAPI staining-based immunofluorescence analysis; assay type: functional, cell-based
[2] = system: HeLa; assay: Induction of mitotic arrest in human HeLa cells assessed as formation of disorganized spindles at 15 to 25 uM after 6 hrs by DAPI staining-based immunofluorescence analysis; assay type: functional, cell-based
[3] = system: BJ; assay: Induction of apoptosis in human BJ cells transformed with hTert, small t, shRNAs against p53 and pRb and H-RasV12-ER assessed as activation of caspase-3/7 up to 5 uM after 48 hrs by caspase-Glo 3/7 luminescent assay; assay type: functional, cell-based
Method in brief: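 Normal and transformed BJ cells treated 48 h across a concentration series. Caspase-3/7 activity by Caspase-Glo 3/7 luminescence, normalized to viable cell number from MTT. Mean ± S.D., n=3; two-tailed unpaired t tests.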

[4] = system: HeLa; assay: Induction of autophagy in human HeLa cells assessed as increase in LC3-2 levels after 6 hrs by immunoblot analysis; assay type: functional, cell-based
Method in brief: (§1)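 HeLa cells treated 6 h with 0.625–10 μM test agent or chloroquine (1.25–100 μM), or DMSO. Lysis in 1% Triton buffer (pH 8.0) with protease and phosphatase inhibitors, 14% SDS-PAGE, immunoblot for LC3, pH3 (Ser10) and β-actin. Band intensity ratios (LC3-II/LC3-I; pH3) expressed relative to DMSO control.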

[5] = system: HeLa; assay: Inhibition of colony formation in human HeLa cells after 7 days by plate colony counting method; assay type: functional, cell-based
[6] = system: HeLa; assay: Induction of autophagy in human HeLa cells assessed as increase in LC3 puncta at 2.5 uM after 6 hrs by DAPI staining-based immunofluorescence microscopy; assay type: functional, cell-based
Method in brief: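 HeLa cells exposed to compound or DMSO for 6 h, then immunostained for LC3 with DAPI nuclear counterstain. Puncta formation scored by fluorescence imaging as a read-out of LC3-II.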

[7] = system: hTERT-BJ; assay: Cell cycle arrest in human hTERT-BJ cells transformed with hTert, small t, shRNAs against p53 and pRb and H-RasV12-ER assessed as accumulation at sub-G1 phase at 5 uM after 48 hrs; assay type: functional, cell-based
Method in brief: (§2)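 Isogenic normal and fully transformed BJ fibroblasts (hTert, small t, shRNAs to p53 and pRb, H-RasV12-ER) exposed to 5 μM for 48 h. Percentage of cells in sub-G1 phase determined as a cell death measure.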

[8] = system: HeLa; assay: Induction of mitotic arrest in human HeLa cells expressing GFP-tagged tubulin assessed as appearance of large vacuole like structures that filled out cytoplasmic area at 2.5 uM after 20 hrs by microscopic method; assay type: functional, cell-based
Method in brief: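 HeLa cells stably expressing GFP-tubulin exposed to compound or DMSO for 20 h. Cytoplasmic vacuole-like structures and mitotic arrest examined by high-resolution microscopy.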

[9] = system: HeLa; assay: Induction of mitotic arrest in human HeLa cells assessed as formation of disorganized spindles at 2.5 uM after 6 hrs by DAPI staining-based immunofluorescence analysis; assay type: functional, cell-based
[10] = system: HeLa; assay: Inhibition of mitotic progression in human HeLa cells assessed as upregulation of phosphorylated histone H3 (Ser10) level after 6 hrs by immunoblot analysis; assay type: functional, cell-based; method in brief: as §1
[11] = system: HeLa; assay: Induction of mitotic arrest in human HeLa cells assessed as formation of misaligned chromosomes at 15 to 25 uM after 6 hrs by DAPI staining-based immunofluorescence analysis; assay type: functional, cell-based
[12] = Intrinsic clearance in pooled male rat liver microsomes assessed per mg protein at 3 uM preincubated for 5 mins followed by NADPH addition measured after 45 mins by LC-MS/MS method; assay type: ADME, microsome; settings: read-out: CLH
Method in brief: (§3)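 Pooled female or male rat liver microsomes (0.3 mg protein/mL) with substrate at final 3 μM in 0.1 M phosphate pH 7.4. Pre-incubated 5 min at 37 °C, then started with NADPH (final 1 mM). Sampled at 0–45 min in triplicate, quenched with cold acetonitrile plus internal standard. Parent measured by LC-MS/MS. Midazolam as positive control; no-NADPH negative control.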

[13] = Half life in pooled female rat liver microsomes at 3 uM preincubated for 5 mins followed by NADPH addition measured after 45 mins by LC-MS/MS method; assay type: ADME, microsome
Method in brief: (§4)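 Pooled female or male rat liver microsomes (0.3 mg protein/mL) with 3 μM substrate in 0.1 M phosphate buffer pH 7.4, pre-incubated 5 min at 37 °C, started with 1 mM NADPH. Samples at 0-45 min quenched in cold acetonitrile with internal standard, analysed by LC-MS/MS. Triplicates; midazolam positive control, no-NADPH negative control.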

[14] = system: hTERT-BJ; assay: Induction of autophagy in human hTERT-BJ cells transformed with hTert, small t, shRNAs against p53 and pRb and H-RasV12-ER assessed as increase in LC3-2 to LC3-1 ratio at 5 uM after 24 hrs by immunoblot analysis relative to control; assay type: functional
Method in brief: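 Fully transformed BJ fibroblasts (hTert, small t, shRNAs to p53 and pRb, H-RasV12-ER) grown at 37 °C, 5% CO2 in 10% FBS medium; treated 24 h at 5 μM. Triton lysis, 14% SDS-PAGE, LC3 immunoblot; LC3-II/LC3-I band ratio relative to DMSO-treated control, under 2-fold induction deemed insignificant.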

[15] = Intrinsic clearance in pooled female rat liver microsomes assessed per mg protein at 3 uM preincubated for 5 mins followed by NADPH addition measured after 45 mins by LC-MS/MS method; assay type: ADME, microsome; settings: read-out: CLH; method in brief: as §3
[16] = Half life in pooled male rat liver microsomes at 3 uM preincubated for 5 mins followed by NADPH addition measured after 45 mins by LC-MS/MS method; assay type: ADME, microsome; method in brief: as §4
[17] = system: hTERT-BJ; assay: Inhibition of mitotic progression in human hTERT-BJ cells transformed with hTert, small t, shRNAs against p53 and pRb and H-RasV12-ER assessed as increase in phosphorylated histone H3 (Ser10) level at 5 uM after 24 hrs by immunoblot analysis relative to control; assay type: functional
Method in brief: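 Fully transformed BJ fibroblasts (hTert, small t, shRNAs to p53 and pRb, H-RasV12-ER) treated 24 h at 5 μM. Immunoblot protocol as for HeLa. pH3 (Ser10) band intensity expressed as fold of DMSO control; under 2-fold counted as insignificant.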

[18] = system: BJ; assay: Cell cycle arrest in human BJ cells assessed as accumulation at sub-G1 phase at 5 uM after 48 hrs; assay type: cell-based; method in brief: as §2

Compound: N#C/C(=C\c1cccc2cnccc12)c1c[nH]c2ccccc12
- Activity [1]: Active
- Activity [2]: Active
- Activity [3]: Active
- Activity [4]: Dose-dependent effect
- Activity [5]: Dose-dependent effect
- Activity [6]: Active
- Activity [7]: Active
- Activity [8]: Active
- Activity [9]: Active
- inhibition [10]: Dose-dependent effect
- Activity [11]: Active

Compound: N#C/C(=C\c1cccc2cnccc12)c1c[nH]c2ccc(Br)cc12
- microsomal CLint at 3 µM [12]: 118 µL/min/mg
- half-life at 3 µM [13]: 43.8 min
- fold change (FC) [14]: 4
- microsomal CLint at 3 µM [15]: 53 µL/min/mg
- half-life at 3 µM [16]: 19.6 min
- fold change (FC) [17]: 2.1

Compound: N#C/C(=C\c1cccc2cnccc12)c1c[nH]c2ccc(OCCCN3CCCC3)cc12
- Activity [18]: Non-Toxic
- fold change (FC) [14]: 6
- Activity [7]: inactive
- fold change (FC) [17]: 0.9

Compound: N#C/C(=C/c1cccc2cnccc12)c1nc2ccccc2[nH]1
- Activity [18]: Non-Toxic
- fold change (FC) [14]: 1.2
- Activity [7]: inactive
- fold change (FC) [17]: 1.1
